The nature of data set [1]: folding enthalpy; higher = less favourable; fluorescence melt of hairpins on a sequencing array, two-state fit. The note with it: sodium 0.088 M. Put shortly:
(§1)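 Two-state fits, bootstrapped, provided melting temperature and folding enthalpy from Cy3 fluorescence normalised to pre-quench Cy3 and to control constructs. Library hairpins with annealed Cy3 and quencher oligos were imaged on a sequenced MiSeq flow cell in 50 mM Na-HEPES pH 8.0, 25 mM NaCl, at 2.5 °C intervals up to 60 °C. Four replicates were combined with inverse-variance weighting. A 9.35 °C upward shift was applied to fitted temperatures to match UV melts.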

Data set [2] can be described thus: melting temperature; fluorescence melt of hairpins on a sequencing array, two-state fit, raised by 9.35 °C to match UV melts. The conditions noted are these: sodium 0.088 M. Put shortly: as §1

GGTTGCGGAAACGCGATC (.(.(((....))).).): the folding enthalpy in data set [1] was -82.3 kJ/mol. The Tm in data set [2] amounted to 41.7 °C.
Take GCATCTGGAAACAGATAC (.(((((....))))).): in data set [1], the folding enthalpy was -70.1 kJ/mol. In addition, the Tm in data set [2] came out at 36.3 °C.
The corresponding values for GCAAGGCGAAAGCGCTGC (((..((....))..))) are -72.3 kJ/mol and 50.2 °C.
The corresponding values for GCCGTACGAAAGTAGGGC (((.(((....))).))) are -171 kJ/mol and 60.1 °C.
For GCAGTCGAAAGACTTTGC ((((((....)))..))), the folding enthalpy in data set [1] was -74 kJ/mol. The Tm in data set [2] is 35.7 °C.
The corresponding values for GCCAGGCGAAAGCCACGC ((..(((....)))..)) are -54.9 kJ/mol and 38.8 °C.
The corresponding values for GGGCGCACGAAAGTGCCC (((..(((....)))))) are -50.7 kJ/mol and 57 °C.
As to GGGTCCGAAAGGACTCCC ((((((....)))..))), the folding enthalpy in data set [1] is -46.1 kJ/mol. Also, the Tm in data set [2] is 50.6 °C.
For the sequence GGGCACCGAAAGGTACCC (((.(((....))).))), the folding enthalpy in data set [1] is -147 kJ/mol. For the same sequence, in data set [2], the Tm turned out to be 56.7 °C.
GCCCCACGAAAGTGTGGC (((.(((....))).))): the folding enthalpy in data set [1] is -150 kJ/mol. In data set [2], the Tm was found to be 57.9 °C.
The corresponding values for GGACTTGCGAAAGCATCC (((..(((....)))))) are -39.5 kJ/mol and 26.3 °C.
The corresponding values for GCCTCTCGAAAGAGCGGC (((.(((....))).))) are -155 kJ/mol and 53.4 °C.
GTGAAGGAAACTTCAC ((((((....)))))): the folding enthalpy in data set [1] was -136 kJ/mol. For the same sequence, in data set [2], the Tm was determined as 54.1 °C.
Turning to GATCACAAAGTGATC ((((((...)))))), the folding enthalpy in data set [1] was -160 kJ/mol. In addition, in data set [2], the Tm is 61 °C.
The corresponding values for GTAGGGCGAAAGCCTAC (((.(((....)))))) are -58.9 kJ/mol and 51.8 °C.
The corresponding values for GCGAAGCGAAAGCACCGC (((..((....))..))) are -41.5 kJ/mol and 43.8 °C.
The corresponding values for GTAGAAACGAAAGTTTAC (((..(((....)))))) are -66.3 kJ/mol and 27.4 °C.
On to GAGCGCGAAAGCGTGCTC ((((((....)))..))), for which the folding enthalpy in data set [1] is -71.7 kJ/mol. For the same sequence, the Tm in data set [2] came to 56.4 °C.
The corresponding values for GACACCGAAAGGTGCGTC ((((((....)))..))) are -42.6 kJ/mol and 45.7 °C.
The corresponding values for GAGACCGAAAGGTTGCTC ((((((....)))..))) are -58.8 kJ/mol and 36.2 °C.
The corresponding values for GGGAGGGCGAAAGCCCCC (((..(((....)))))) are -44.4 kJ/mol and 55.3 °C.
With GTCATCGGAAACGATGAC (((((((....))))))), the folding enthalpy in data set [1] was -167 kJ/mol. Also, the Tm in data set [2] was 67.8 °C.
As for GCTCGAGCGAAAGCTAGC (((..(((....)))))), in data set [1], the folding enthalpy is -55.3 kJ/mol. Besides, in data set [2], the Tm was found to be 39.1 °C.
The corresponding values for GTGTACCGAAAGGTTCAC (((.(((....))).))) are -150 kJ/mol and 53.1 °C.
The corresponding values for GGTCTCGAAAGAGCAACC ((((((....)))..))) are -59.6 kJ/mol and 34.5 °C.
The corresponding values for GGTAATGCGAAAGCAACC (((..(((....)))))) are -46.9 kJ/mol and 31.6 °C.
In the case of GTATTAGCGAAAGCTTAC (((..(((....)))))), in data set [1], the folding enthalpy is -53.6 kJ/mol. In addition, the Tm in data set [2] turned out to be 25.5 °C.
The corresponding values for GATCTGCCCACAGATC ((((((....)))))) are -155 kJ/mol and 52.4 °C.
The corresponding values for GCGAGGTCGAAAGACCGC (((..(((....)))))) are -40.1 kJ/mol and 54.3 °C.
As for GATCCCATTCGGGATC ((((((....)))))), in data set [1], the folding enthalpy was -162 kJ/mol. Also, the Tm in data set [2] came to 62.1 °C.
GATCCTTCATAGGATC ((((((....)))))): the folding enthalpy in data set [1] is -165 kJ/mol. The Tm in data set [2] was determined as 52.4 °C.
In the case of GTGAACGAAAGTTCTCAC ((((((....)))..))), the folding enthalpy in data set [1] is -59.7 kJ/mol. The Tm in data set [2] is 35 °C.
As for GCACATTCGAAAGAATGC (((..(((....)))))), the folding enthalpy in data set [1] is -57.7 kJ/mol. The Tm in data set [2] was 33 °C.
The corresponding values for GCAGATGCGAAAGCATGC (((..(((....)))))) are -56.9 kJ/mol and 47.9 °C.
The corresponding values for GTCAGCGGAAACGCCGAC (((.(((....))).))) are -112 kJ/mol and 49.2 °C.
As for GAGTCCGAAAGGACCCTC ((((((....)))..))), the folding enthalpy in data set [1] is -43.1 kJ/mol. Also, the Tm in data set [2] was 43.5 °C.
As to GTTCAGGGAAACCCGAAC ((((.((....)).)))), in data set [1], the folding enthalpy was -133 kJ/mol. Further, the Tm in data set [2] amounted to 42.3 °C.

For the origin of these results see the array DNA melting data of Ke et al. (doi:10.1101/2024.01.08.574731).
